Bioassay records (PubChem BioAssay)
Rows were chosen to be rich in hits. Some 1.9% of all compounds tested hit in one or more screens of this group.
Rin1 Abl inh: human Rin1-Abl interaction inhibition | inhibition, % at 7.35 µM | actives 0.4% (n = 360,000) | P00519+Q13671 | AID 588664 | TR-FRET Rin1/Abl binding, biochemical; in the data active = inhibition above about 5%, passing the limit was not always enough
NadD block: inhibitors of Staphylococcus aureus NadD; actives 0.78% (n = 360,000); purified NadD enzyme, colorimetric absorbance read-out; inhibition, % at 20 µM; in the data active = inhibition above about 26%
Xi reactivation: X-chromosome reactivation activator; AID 743238; actives 0.055% (n = 360,000); activation, % at 7.58 µM; XiGFP mouse fibroblasts, % GFP-positive cells imaging, 3 d; cells co-treated with 5-aza-dC sensitizer; scaled so ellipticine positive control = 100%;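 active = mean normalized replicate activation at least 10% and every replicate at or above 10%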;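 note: 0% = median of on-plate neutral control wells and 100% = ellipticine 6 µM median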
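Material: SV40-immortalized XiGFP fibroblast cells, line 68-5-11 | Buffer or medium: DMEM containing 5-aza-dC | Dosing: One concentration, pinned | Times: 3 d treatment, 15 min room-temperature fixation | Controls: Ellipticine 6 µM positive control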
Rpn11 block: inhibitors of human proteasome Rpn11 | inhibition, % at 20 µM | human 26S proteasome, Ub4-pepOG fluorescence polarization; 20S core pre-blocked with epoxomicin | actives 0.59% (n = 360,000);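 active = inhibition at 20 µM, scaled to each plate's controls, above about 33%, limit read from the data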
ABHD5-PLIN5 inh: inhibitors of human ABHD5-perilipin-5 interaction | inhibition, % at 4 µM | Q00G26+Q8WTS1 | actives 0.78% (n = 360,000) | Split G. princeps luciferase complementation, luminescence, 4 h | AID 602281;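 active = inhibition above the mean inhibition across every tested compound plus 3 SD, cut at about 22% in these data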;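 note: 0% = DMSO only wells and the 100% control is not disclosed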
Target sequence (Q00G26 whole entry, looked up): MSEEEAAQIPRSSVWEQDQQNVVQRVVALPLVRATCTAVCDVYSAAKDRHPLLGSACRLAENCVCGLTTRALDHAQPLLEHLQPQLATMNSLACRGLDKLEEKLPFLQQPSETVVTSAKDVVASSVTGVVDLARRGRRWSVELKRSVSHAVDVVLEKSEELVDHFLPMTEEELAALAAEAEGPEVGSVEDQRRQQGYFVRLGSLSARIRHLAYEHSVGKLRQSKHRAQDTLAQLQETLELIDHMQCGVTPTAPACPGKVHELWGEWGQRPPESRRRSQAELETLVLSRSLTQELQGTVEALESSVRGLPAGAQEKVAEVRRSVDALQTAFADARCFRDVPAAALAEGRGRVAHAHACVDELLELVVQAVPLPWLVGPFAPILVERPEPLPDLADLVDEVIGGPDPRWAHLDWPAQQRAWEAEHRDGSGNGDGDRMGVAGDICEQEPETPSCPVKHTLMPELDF
Target sequence (Q8WTS1 whole entry, looked up): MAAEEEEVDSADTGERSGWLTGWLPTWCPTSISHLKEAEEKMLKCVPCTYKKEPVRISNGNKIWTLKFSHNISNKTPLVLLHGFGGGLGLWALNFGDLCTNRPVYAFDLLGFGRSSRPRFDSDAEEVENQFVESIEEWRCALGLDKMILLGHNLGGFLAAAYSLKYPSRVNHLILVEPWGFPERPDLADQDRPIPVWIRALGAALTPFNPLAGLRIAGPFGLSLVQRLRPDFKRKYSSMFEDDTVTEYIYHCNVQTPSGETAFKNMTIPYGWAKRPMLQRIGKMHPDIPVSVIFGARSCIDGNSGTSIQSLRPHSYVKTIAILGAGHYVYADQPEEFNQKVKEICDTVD
NadD inh conf: NadD (S. aureus) inhibition, single concentration confirmation | inhibition, % at 20 µM | actives 13% (n = 2,000) | purified S. aureus NadD, colorimetric enzyme assay | shares compounds with NadD block; in the data active = inhibition mostly above about 42%, no sharp cut-off; inactive = mostly below about 42%
* marks the source's active call; other numbers are inactive results; / = no result given.

SMILES	Rin1 Abl inh	NadD block	Xi reactivation	Rpn11 block	ABHD5-PLIN5 inh	NadD inh conf
O=C(NCc1ccccc1)C(c1cc2ccccc2o1)n1c(=O)c(-c2ccccc2)nc2ccccc21 (stereo unspecified)	/	/	0	/	4	/
C#Cc1ccc([C@@H]2C=C(C(=O)NCc3ccccc3)O[C@H](OCCCCO)C2)cc1	3	39*	0	11	10	33
O=C(Nc1ccc(S(=O)(=O)Nc2ncccn2)cc1)c1nn(Cc2ccccc2)c(=O)c2ccccc12	-9	34*	0	10	5	35
CO[C@H]1CN(C)C(=O)c2cc(NC(=O)c3ccccc3F)ccc2OC[C@H](C)N(C(=O)c2ccccc2F)C[C@H]1C	/	/	0	/	/	/
COc1cccc(C(=O)OCC(=O)NC23CC4CC(CC(C4)C2)C3)c1	6	-5	0	3	4	/
OCc1ccccc1OCc1ccccc1	/	/	0	/	/	/
CCNC(=O)C[C@H]1CC[C@@H](NS(=O)(=O)c2ccc(F)cc2)[C@H](CO)O1	/	/	0	/	/	/
Cc1ccnc(NS(=O)(=O)c2ccc(N3C(=O)c4c(Cl)c(Cl)c(Cl)c(Cl)c4C3=O)cc2)n1	0	34*	0	6	7	6
O=C1NC[C@H](Cc2ccccc2)N(C[C@@H]2CCCN2C[C@H](Cc2ccc(O)cc2)N2C[C@H](Cc3ccccc3)N(CC3CCCCCC3)C(=O)C2=O)C1=O	/	39*	0	/	14	48*
Cc1csc(NC(=O)c2cc(-c3ccco3)nc3ccccc23)n1	1	75*	0	-25	6	53*
O=C(Nc1cccc(N=Cc2cc(Br)cc(Br)c2O)c1)c1ccco1	1	41*	0	16	4	21
O=C(NC1CCCC1)C(c1ccncc1)N(C(=O)c1csnn1)c1ccccc1 (stereo unspecified)	2	-4	0	-7	-6	/
CCCOC(=O)c1ccc(Oc2c(-c3ccc(O)cc3O)n[nH]c2C)cc1	-3	1	/	-2	3	/
C[C@@H]1CN([C@@H](C)CO)C(=O)c2cc(NS(=O)(=O)c3ccccc3)ccc2O[C@@H]1CN(C)S(=O)(=O)c1cccs1	/	/	0	/	/	/
O=C(C1CCOCC1)N1C[C@H]2[C@@H](c3ccccc31)[C@H](CO)N2C(=O)Cc1ccccc1	/	/	0	/	/	/
COc1ccc(CN=CC2=C(O)CC(C)(C)CC2=O)cc1	1	-1	/	-4	1	/
C[C@@H]1CN([C@@H](C)CO)C(=O)c2cc(NC(=O)Cc3ccccc3)ccc2O[C@@H](C)CCCCO[C@@H]1CN(C)Cc1ccc2c(c1)OCO2	/	/	0	/	/	/
O=C(c1cc2c(c(-c3cccc(Br)c3)n1)[C@@H](CCO)NC2)N1CCCCC1	/	/	0	/	/	/
O=C(COC(=O)c1cc[n+]([O-])cc1)Nc1ccc(SC(F)F)cc1	-1	8	0	20	-7	/
CC(=O)N1CCCCN2[C@H](CO)[C@@H](c3ccc(-c4ccc(C)cc4)cc3)[C@H]2C1	/	/	0	/	/	/
Cc1ccc(NCc2nnc(SCC(=O)c3ccccc3)n2Cc2ccco2)c(C)c1	3	25*	/	12	18	57*
CCOC(=O)C1=C(O)/C(=C/c2ccc(CNC(=O)C(=O)Nc3ccc(C)cc3)o2)N=C1C	-1	46*	/	8	2	6
COc1ccc(/C=C/C(=O)NCC(=O)N/N=C/c2cc(Br)ccc2OCc2ccccc2)cc1	0	28*	/	-2	5	-1
CNC[C@@H]1OCCCC[C@H](C)Oc2ccc(NC(=O)Nc3c(C)noc3C)cc2C(=O)N([C@H](C)CO)C[C@H]1C	/	/	0	/	/	/
CC1Cc2ccccc2N1CC(=O)NC(=O)NCc1ccco1 (stereo unspecified)	-1	32*	/	11	13	31
SMILES	Rin1 Abl inh	NadD block	Xi reactivation	Rpn11 block	ABHD5-PLIN5 inh	NadD inh conf
Nc1c(C(=O)O)sc2nc(-c3ccccc3)cc(-c3ccc(F)cc3)c12	-5	35*	0	/	-8	26
CC1CC2=C(NC(=S)NC2c2ccccc2F)/C(=C/c2ccccc2F)C1 (stereo unspecified)	2	32*	0	1	-3	23
C[C@@H]1CN([C@@H](C)CO)C(=O)c2cccc(NS(=O)(=O)c3ccccc3)c2O[C@@H]1CN(C)S(=O)(=O)c1cn(C)cn1	/	/	0	/	/	/
CC(C)(C)c1ccc(NC(=O)c2ccc3c(c2)S(=O)(=O)c2ccccc2C3=O)cc1	2	28*	0	-2	1	9
CC(C)C[C@H]1CN([C@@H](CC(C)C)CN2CCC[C@@H]2CN2C(=S)NC[C@@H]2Cc2ccc(O)cc2)C(=S)N1CC1CCCCC1	1	30*	3	-6	-1	11
CCN(CC)C(=S)Sc1c(-c2ccccc2)c2cc(Cl)ccc2[nH]c1=O	-3	39*	/	37	10	0
Cc1cccc(OCC(=O)Nc2ccc(N3CCCC3)cc2)c1C	2	43*	/	5	-11	-2
CC(C)C(=O)NC(=S)/C=C1/N(C)c2ccccc2C1(C)C	-3	7	0	/	-12	/
C[C@@H]1CN([C@H](C)CO)C(=O)CCCn2cc(nn2)CO[C@H]1CN(C)Cc1ccc(C(=O)O)cc1	/	/	0	/	/	/
NC(=O)c1c(NC(=O)COC(=O)c2ccc(S(=O)(=O)Nc3ccccc3)cc2)sc2c1CCCC2	-3	35*	0	4	-11	26
CCOc1ccc(C(=O)Nc2ccc(N3CCCC3)cc2)cc1	-5	35*	/	5	4	-4
Cc1ccc(N=Nc2ccc(O)c3ncccc23)cc1C	1	18	1	22	1	/
CCOc1cc(/C=C2\N=C(SCC)SC2=O)cc([N+](=O)[O-])c1OC(C)=O	1	30*	/	-1	-2	3
COc1ccc(CSCC(=O)N/N=C/c2ccc(OCC(=O)N3CCCCC3)cc2)cc1	2	16	/	3	5	/
O=C(CNc1ccccc1)N/N=C/c1ccc2c(c1)OCO2	-7	6	0	6	0	/
COc1ccc(C)cc1Nc1n[n+](-c2ccccc2)c(-c2ccc(OC)c(OC)c2OC)s1	0	9	0	-3	-2	/
COc1ccc(/C=C2\SC(=O)N(CCC(=O)Nc3ccc(S(=O)(=O)Nc4nccs4)cc3)C2=O)cc1	-3	76*	0	5	2	60*
Cn1cnc(CCNC(=O)C[C@@H]2CC[C@H]3[C@@H](COC[C@@H](O)CN3C(=O)Nc3ccc(F)cc3)O2)c1	/	/	0	/	/	/
O=C(Cc1ccccn1)N1CC(=O)N2[C@H](CO)[C@@H](c3ccc(C#CC4CCCC4)cc3)[C@@H]2C1	/	/	0	/	/	/
